# Experimental data published in ChEMBL document CHEMBL3232996, “Synthesis and biological evaluation of novel (123)I-labeled 4-(4-iodophenyl)butanoyl-L-prolyl-(2S)-pyrrolidines for imaging prolyl oligopeptidase in vivo” (Eur J Med Chem, 2014).
# Columns and labels:
# Mus musculus [1] = assay: Biodistribution in C57Bl/6JRccHsd mouse salivary gland at 2.86 +/- 1.26 MBq, iv measured at 80 mins by SPECT analysis; type: ADME, organism-based; conditions: in vivo
# Summary of the method: (§1)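 Organs excised at 5, 20, 40, 80 or 160 min and radioactivity gamma-counted as %ID/g (brain also as %ID). Blocking groups received KYP-2047 (50 µmol/kg, 10 mL/kg, 1% DMSO in 0.9% NaCl) i.p. 10 min before tracer. Mean ± SD, n = 2–4 per time point. Blocking compared by two-tailed Student's t test.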
# Mus musculus [2] = assay: Biodistribution in C57Bl/6JRccHsd mouse testis at 2.86 +/- 1.26 MBq, iv measured at 80 mins post dose pretreated with 50 umol/kg, ip prolyl oligopeptidase inhibitor KYP-2047 10 mins before compound dosing by SPECT analysis; type: ADME, organism-based; conditions: in vivo; summary of the method: as §1
# Thyroid gland = assay: Biodistribution in C57Bl/6JRccHsd mouse thyroid at 2.86 +/- 1.26 MBq, iv measured at 5 mins by SPECT analysis; type: ADME, organism-based; conditions: in vivo; summary of the method: as §1
# [3] = Drug uptake in iv dosed C57Bl/6JRccHsd mouse blood cells measured at 20 mins; type: ADME, organism-based; conditions: in vivo
# Summary of the method: (§2)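 Mice got tracer i.v., some after i.p. KYP-2047 (50 µmol/kg) 10 min before. Cardiac blood was collected at 20, 40, 80 or 160 min and spun 5 min at 2000 g into cells and plasma. Plasma was precipitated with acetonitrile and pellet and supernatant were gamma-counted. Activity in cells, protein-bound and free plasma is given as % of total blood activity, n = 3.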
# Blood [4] = assay: Biodistribution in C57Bl/6JRccHsd mouse blood at 2.86 +/- 1.26 MBq, iv measured at 40 mins by SPECT analysis; type: ADME, organism-based; conditions: in vivo; summary of the method: as §1
# Muscle tissue [5] = assay: Biodistribution in C57Bl/6JRccHsd mouse muscle at 2.86 +/- 1.26 MBq, iv measured at 80 mins by SPECT analysis; type: ADME, organism-based; conditions: in vivo; summary of the method: as §1
# Heart = assay: Biodistribution in C57Bl/6JRccHsd mouse heart at 2.86 +/- 1.26 MBq, iv measured at 80 mins by SPECT analysis; type: ADME, organism-based; conditions: in vivo; summary of the method: as §1
# Liver = assay: Biodistribution in C57Bl/6JRccHsd mouse liver at 2.86 +/- 1.26 MBq, iv measured at 80 mins by SPECT analysis; type: ADME, organism-based; conditions: in vivo; summary of the method: as §1
# Brain = assay: Biodistribution in C57Bl/6JRccHsd mouse brain at 2.86 +/- 1.26 MBq, iv measured at 80 mins post dose pretreated with 50 umol/kg, ip prolyl oligopeptidase inhibitor KYP-2047 10 mins before compound dosing by SPECT analysis; type: ADME, organism-based; conditions: in vivo; summary of the method: as §1
# [6] = Plasma protein binding in iv dosed C57Bl/6JRccHsd mouse measured at 20 mins post dose pretreated with 50 umol/kg, ip prolyl oligopeptidase inhibitor KYP-2047 10 mins before compound dosing by SPECT analysis; type: ADME, organism-based; conditions: in vivo
# Summary of the method: (§3)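 Male mice given 3.6 MBq tracer i.v. via lateral tail vein; blocking groups got POP inhibitor i.p. (50 µmol/kg, 10 mL/kg, 1% DMSO in 0.9% NaCl) 10 min before. Heparinized cardiac blood on ice, gamma-counted, spun 5 min at 2000 g; plasma counted, precipitated with 1.5 volumes acetonitrile, respun; cell-bound, protein-bound and free fractions expressed as % of blood activity; n = 3.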
# Kidney [7] = assay: Biodistribution in C57Bl/6JRccHsd mouse kidney at 2.86 +/- 1.26 MBq, iv measured at 80 mins post dose pretreated with 50 umol/kg, ip prolyl oligopeptidase inhibitor KYP-2047 10 mins before compound dosing by SPECT analysis; type: ADME, organism-based; conditions: in vivo; summary of the method: as §1
# [8] = Biodistribution in right brain hemisphere of iv dosed C57BL/6JRccHsd mouse dosed 24 hrs after LPS challenge and measured at 80 mins post dose; type: ADME, organism-based; conditions: read-out: Drug uptake
# Summary of the method: (§4)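 Male mice under isoflurane got a stereotaxic LPS injection (E. coli 055:B5) into the left striatum, with buprenorphine 0.1 mg/kg s.c. for post-operative pain. The right hemisphere served as intact control. Tracer was given i.v. 24 h later. Left and right hemisphere and whole-brain radioactivity were measured 80 min post injection as %ID/g or %ID, n = 3.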
# Blood [9] = assay: Biodistribution in C57Bl/6JRccHsd mouse blood at 2.86 +/- 1.26 MBq, iv measured at 20 mins by SPECT analysis; type: ADME, organism-based; conditions: in vivo; summary of the method: as §1
# [10] = Biodistribution in C57Bl/6JRccHsd mouse urine at 2.86 +/- 1.26 MBq, iv measured at 80 mins by SPECT analysis; type: ADME, organism-based; conditions: in vivo; summary of the method: as §1
# [11] = Drug uptake in iv dosed C57Bl/6JRccHsd mouse blood cells measured at 160 mins post dose pretreated with 50 umol/kg, ip prolyl oligopeptidase inhibitor KYP-2047 10 mins before compound dosing by SPECT analysis; type: ADME, organism-based; conditions: in vivo; summary of the method: as §2
# Blood [12] = assay: Biodistribution in C57Bl/6JRccHsd mouse blood at 2.86 +/- 1.26 MBq, iv measured at 160 mins by SPECT analysis; type: ADME, organism-based; conditions: in vivo; summary of the method: as §1
# Kidney [13] = assay: Biodistribution in C57Bl/6JRccHsd mouse kidney at 2.86 +/- 1.26 MBq, iv measured at 80 mins by SPECT analysis; type: ADME, organism-based; conditions: in vivo; summary of the method: as §1
# Mus musculus [14] = assay: Biodistribution in C57Bl/6JRccHsd mouse salivary gland at 2.86 +/- 1.26 MBq, iv measured at 80 mins post dose pretreated with 50 umol/kg, ip prolyl oligopeptidase inhibitor KYP-2047 10 mins before compound dosing by SPECT analysis; type: ADME, organism-based; conditions: in vivo; summary of the method: as §1
# [15] = Fraction unbound in iv dosed C57Bl/6JRccHsd mouse plasma measured at 80 mins; type: ADME, organism-based; summary of the method: as §3
# Muscle tissue [16] = assay: Biodistribution in C57Bl/6JRccHsd mouse muscle at 2.86 +/- 1.26 MBq, iv measured at 80 mins post dose pretreated with 50 umol/kg, ip prolyl oligopeptidase inhibitor KYP-2047 10 mins before compound dosing by SPECT analysis; type: ADME, organism-based; conditions: in vivo; summary of the method: as §1
# Plasma = assay: Stability in human plasma at 2.5 MBq/ml up to 120 mins by HPLC analysis; type: ADME, cell-free; conditions: 2 h
# [17] = Biodistribution in left brain hemisphere of iv dosed C57BL/6JRccHsd mouse LPS-induced acute neuroinflammation model dosed 24 hrs after LPS challenge and measured at 80 mins post dose; type: ADME, organism-based; conditions: read-out: Drug uptake; summary of the method: as §4
# [18] = Plasma protein binding in human at 2.5 MBq/ml after 2 hrs by HPLC analysis; type: ADME, cell-free; conditions: read-out: PPB (converted)
# Spleen = assay: Biodistribution in C57Bl/6JRccHsd mouse spleen at 2.86 +/- 1.26 MBq, iv measured at 80 mins by SPECT analysis; type: ADME, organism-based; conditions: in vivo; summary of the method: as §1
# Blood [19] = assay: Biodistribution in C57Bl/6JRccHsd mouse blood at 2.86 +/- 1.26 MBq, iv measured at 80 mins post dose pretreated with 50 umol/kg, ip prolyl oligopeptidase inhibitor KYP-2047 10 mins before compound dosing by SPECT analysis; type: ADME, organism-based; conditions: in vivo; summary of the method: as §1
# Blood [20] = assay: Biodistribution in C57Bl/6JRccHsd mouse blood at 2.86 +/- 1.26 MBq, iv measured at 80 mins by SPECT analysis; type: ADME, organism-based; conditions: in vivo; summary of the method: as §1
# Mus musculus [21] = assay: Biodistribution in C57Bl/6JRccHsd mouse tongue at 2.86 +/- 1.26 MBq, iv measured at 80 mins post dose pretreated with 50 umol/kg, ip prolyl oligopeptidase inhibitor KYP-2047 10 mins before compound dosing by SPECT analysis; type: ADME, organism-based; conditions: in vivo; summary of the method: as §1
structure (smiles),measurement,setting,value
N#C[C@@H]1CCCN1C(=O)[C@@H]1CCCN1C(=O)CCCc1ccc([123I])cc1,Drug uptake,Mus musculus [1],7.77 % ID/g
same,Drug uptake,Mus musculus [2],0.57 % ID/g
same,Drug uptake,Thyroid gland,52 % ID/g
same,Drug uptake,[3],95%
same,Drug uptake,Blood [4],7.6 % ID/g
same,Drug uptake,Muscle tissue [5],2.15 % ID/g
same,Drug uptake,Heart,12.2 % ID/g
same,Drug uptake,Liver,20.1 % ID/g
same,Drug uptake,Brain,0.08 % ID/g
same,PPB,[6],0%
same,Drug uptake,Kidney [7],4.73 % ID/g
same,tissue uptake at 80 min,[8],1.09 %ID/g
same,Drug uptake,Blood [9],8.5 % ID/g
same,Drug uptake,[10],2.23 % ID/g
same,Drug uptake,[11],42%
same,Drug uptake,Blood [12],2.1 % ID/g
same,Drug uptake,Kidney [13],10.02 % ID/g
same,Drug uptake,Mus musculus [14],1.52 % ID/g
same,fraction unbound at 80 min,[15],0.15
same,Drug uptake,Muscle tissue [16],0.59 % ID/g
same,Stability,Plasma,Stable
same,tissue uptake at 80 min,[17],1.34 %ID/g
same,"fraction unbound at 2 h, 2.5 MBq/ml",[18],0.937
same,Drug uptake,Spleen,10.56 % ID/g
same,Drug uptake,Blood [19],2.69 % ID/g
same,Drug uptake,Blood [20],2.1 % ID/g
same,Drug uptake,Mus musculus [21],1.44 % ID/g
